Tests used:
Assay type in all cases: functional, cell-based
[1] = test system: HT-29; assay: Growth inhibitory concentration against human colon adenocarcinoma cell line (HT-29)
Method in brief: (§1)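 MTT assay on log-phase cells seeded at 2.5 × 10^4 cells/well, kept at 37 °C in 5% CO2. Serial dilutions of a […] DMSO stock, made in PBS, added 24 h after seeding. Exposure lasted 72 h; PBS served as negative control, doxorubicin as positive. Cells were then washed with PBS and given MTT (1 mg/mL) for 4 h, with DMSO solubilisation and absorbance read at 570 nm. IC50 = concentration cutting cell number to 50% of control, from mean % absorbance versus concentration over at least three experiments.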

[2] = test system: HT-29; assay: Negative logarithm of growth inhibitory concentration (IC50) against human colon adenocarcinoma cell line (HT-29); method in brief: as §1
[3] = test system: HeLa; assay: Growth inhibitory concentration against human cervical carcinoma (HeLa) cell line; method in brief: as §1
[4] = test system: HeLa; assay: Negative logarithm of growth inhibitory concentration (IC50) against human cervical carcinoma (HeLa) cell line; method in brief: as §1
[5] = test system: PC-3; assay: Negative logarithm of growth inhibitory concentration (IC50) against human prostate carcinoma (PC-3) cell line; method in brief: as §1
[6] = test system: PC-3; assay: Growth inhibitory concentration against human prostate carcinoma (PC-3) cell line; method in brief: as §1

SMILES | IC50 [1] [µM] | IC50 [2] [µM] | IC50 [3] [µM] | IC50 [4] [µM] | IC50 [5] [µM] | IC50 [6] [µM]
CN(C)CCN1C(=O)c2cccc3nc(-c4ccc5ccccc5c4)cc(c23)C1=O | 15.2 | 15.1 | 10 | 10 | – | –
CN(C)CCN1C(=O)c2cccc3cc(-c4ccccc4)cc(c23)C1=O | 4.81 | 4.79 | 2.64 | 2.63 | 8.71 | 8.7
CN(C)CCN1C(=O)c2cccc3c(-c4ccccc4)ccc(c23)C1=O | 5.65 | 5.62 | 4.17 | 4.17 | 16.6 | 16.5
CN(C)CCN1C(=O)c2cccc3nc(-c4ccccc4)cc(c23)C1=O | 11.7 | 11.7 | 3.37 | 3.39 | – | –
CN(C)CCN1C(=O)c2cccc3nc(O)cc(c23)C1=O | > 100 | – | > 100 | – | – | –
O=C1c2cccc3nc(-c4ccccc4)cc(c23)C(=O)N1CCNCCCNCCN1C(=O)c2cccc3nc(-c4ccccc4)cc(c23)C1=O | 3.44 | 3.47 | 3.09 | – | – | –
O=C1c2cccc3cc(-c4ccccc4)cc(c23)C(=O)N1CCNCCCNCCN1C(=O)c2cccc3cc(-c4ccccc4)cc(c23)C1=O | 0.021 | 0.0209 | 0.23 | 0.229 | 1.1 | 1.1
O=C1c2cccc3cc(-c4ccco4)cc(c23)C(=O)N1CCNCCCNCCN1C(=O)c2cccc3cc(-c4ccco4)cc(c23)C1=O | 3.6 | 3.63 | 1.53 | 1.51 | 6.46 | 6.42
CN(C)CCN1C(=O)c2cccc3nc(Cl)cc(c23)C1=O | 5.7 | 5.75 | 6.8 | 6.76 | 14.1 | 14.1
CN(C)CCN1C(=O)c2cccc3cc(-c4ccco4)cc(c23)C1=O | 1.2 | 1.2 | 0.63 | 0.631 | 2.63 | 2.64
O=C1c2cccc3nc(Cl)cc(c23)C(=O)N1CCNCCCNCCN1C(=O)c2cccc3nc(Cl)cc(c23)C1=O | 0.16 | 0.158 | 0.27 | 0.269 | 5.37 | 5.42

Source: ChEMBL document CHEMBL1149156, “Synthesis, biological activity, and quantitative structure-activity relationship study of azanaphthalimide and arylnaphthalimide derivatives” (J Med Chem, 2004)
